Series [1] can be described thus: Inhibition of embelin-induced migration of human neutrophils preincubated for 30 mins followed by embelin addition and measured after 1 hr by ATPlite luminescence assay. The note with it: Neutrophil. In general terms: In ATP-based viability assays light output follows the ATP content of the culture.
The nature of series [2]: in vivo. The note with it: male, Sprague-Dawley, rat, po, 5 mg/kg.
The target of series [3] is 3',5'-cyclic-AMP phosphodiesterase 4A (Homo sapiens, UniProt P27815). Put plainly: Inhibition of recombinant human PDE4A overexpressed in HEK293 cells assessed as reduction in cAMP hydrolysis by HTRF based immunoassay. The note with it: hek293. Type of series: cell-based. In short, it runs like this: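 Human PDE4A from lysate of HEK293 cells overexpressing the enzyme hydrolyses cAMP; remaining cAMP measured by HTRF competitive immunoassay (d2-labelled cAMP vs cryptate anti-cAMP antibody), signal inversely proportional to cAMP; IC50 determined.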

Series [4] is described as follows: in vivo. The note with it: male, Sprague-Dawley, rat, po, 5 mg/kg. This is another data set of the same source.
Series [5] is described as follows: in vivo. The note with it: male, Sprague-Dawley, rat, po, 5 mg/kg. The source holds these as a separate data set.
The nature of series [6]: in vitro. The note with it: mouse, liver microsomes.
Series [7] can be described thus: in vitro. The note with it: rat, liver microsomes. In general terms: Liver microsomes are a subcellular fraction often used to study metabolism.
Series [8] in a line: in vitro. The note with it: human, liver microsomes.

Chain of 3',5'-cyclic-AMP phosphodiesterase 4A (P27815 whole entry): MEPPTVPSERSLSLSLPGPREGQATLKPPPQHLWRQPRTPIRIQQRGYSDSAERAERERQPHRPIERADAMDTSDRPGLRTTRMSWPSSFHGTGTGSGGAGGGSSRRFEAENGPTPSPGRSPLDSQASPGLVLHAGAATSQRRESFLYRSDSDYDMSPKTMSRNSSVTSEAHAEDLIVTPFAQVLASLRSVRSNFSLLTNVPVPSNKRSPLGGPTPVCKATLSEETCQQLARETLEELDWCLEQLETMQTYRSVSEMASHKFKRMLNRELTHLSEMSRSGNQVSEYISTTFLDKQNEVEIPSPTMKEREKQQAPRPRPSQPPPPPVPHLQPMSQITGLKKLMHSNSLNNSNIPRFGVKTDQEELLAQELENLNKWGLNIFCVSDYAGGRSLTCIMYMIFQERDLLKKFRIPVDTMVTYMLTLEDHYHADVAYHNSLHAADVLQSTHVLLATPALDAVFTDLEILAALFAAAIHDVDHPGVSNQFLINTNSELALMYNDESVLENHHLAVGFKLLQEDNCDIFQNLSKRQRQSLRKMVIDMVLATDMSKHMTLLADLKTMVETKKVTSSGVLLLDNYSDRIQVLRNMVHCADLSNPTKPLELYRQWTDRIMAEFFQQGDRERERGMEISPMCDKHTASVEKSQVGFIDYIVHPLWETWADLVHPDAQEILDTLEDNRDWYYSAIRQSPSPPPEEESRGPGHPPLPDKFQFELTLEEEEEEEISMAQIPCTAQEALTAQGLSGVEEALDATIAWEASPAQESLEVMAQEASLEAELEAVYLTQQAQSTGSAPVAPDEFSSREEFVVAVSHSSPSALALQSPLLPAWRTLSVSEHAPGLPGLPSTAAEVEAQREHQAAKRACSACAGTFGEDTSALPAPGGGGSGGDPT

As a reminder, the IC50 is the concentration that inhibits the measured activity by half. One may read the Cmax as the highest concentration seen after dosing. Broadly, the AUC(0-inf) is total exposure, with the tail of the curve extrapolated. Read a low AUC(0-inf) as low exposure. A word on the Tmax: it is the time from dosing to the highest level. In general, CLint scaled refers to a measure of how fast metabolising enzymes remove a compound, apart from limits set by blood flow. Read a low CLint scaled as slow turnover. On to `O=c1nc(OCC2COCCO2)cc2n1CCc1cc(C#CC3CC3)ccc1-2` (racemic), for which the IC50 was 17 nM in series [1] and “Not Active” in series [3]. In addition, the concentration in series [2] peaked (Cmax at 1.7 h) at 2420 ng/mL. For the same compound, the AUC(0-inf) at 24 h in series [4] came out at 10200 ng·h/mL. In addition, in series [5], the Tmax is 1.7 h. Also, the figures for the intrinsic metabolic clearance (CLint scaled) at 0.5 h, 1 µM in series [6], in series [7] and in series [8] were 162 mL/min/kg, 23.3 mL/min/kg and 36.7 mL/min/kg, respectively.

Source of the values: ChEMBL document CHEMBL4673243, “Discovery of 9-Cyclopropylethynyl-2-((S)-1-[1,4]dioxan-2-ylmethoxy)-6,7-dihydropyrimido[6,1-a]isoquinolin-4-one (GLPG1205), a Unique GPR84 Negative Allosteric Modulator Undergoing Evaluation in a Phase II Clinical Trial” (J Med Chem, 2020).
